pIC50: −log10 of the molar value.
How the values were obtained:
Histone deacetylase 1 = Histone deacetylase 1 (Homo sapiens, UniProt Q13547); experiment: Inhibition of human HDAC1 expressed in 293T cells using Ac-KGLGK(Ac)-MCA as substrate incubated for 30 mins in presence of 0.1 mM DTT by fluorescence plate reader assay; design: species or system HEK293T
[1] = biological target: T1, Protein deacetylase HDAC6 (Mus musculus, UniProt Q9Z2V5); experiment: Inhibition of mouse HDAC6 expressed in 293T cells using Ac-KGLGK(Ac)-MCA as substrate incubated for 30 mins in presence of 0.1 mM DTT by fluorescence plate reader assay; design: species or system HEK293T
T1 sequence (Q9Z2V5 whole entry): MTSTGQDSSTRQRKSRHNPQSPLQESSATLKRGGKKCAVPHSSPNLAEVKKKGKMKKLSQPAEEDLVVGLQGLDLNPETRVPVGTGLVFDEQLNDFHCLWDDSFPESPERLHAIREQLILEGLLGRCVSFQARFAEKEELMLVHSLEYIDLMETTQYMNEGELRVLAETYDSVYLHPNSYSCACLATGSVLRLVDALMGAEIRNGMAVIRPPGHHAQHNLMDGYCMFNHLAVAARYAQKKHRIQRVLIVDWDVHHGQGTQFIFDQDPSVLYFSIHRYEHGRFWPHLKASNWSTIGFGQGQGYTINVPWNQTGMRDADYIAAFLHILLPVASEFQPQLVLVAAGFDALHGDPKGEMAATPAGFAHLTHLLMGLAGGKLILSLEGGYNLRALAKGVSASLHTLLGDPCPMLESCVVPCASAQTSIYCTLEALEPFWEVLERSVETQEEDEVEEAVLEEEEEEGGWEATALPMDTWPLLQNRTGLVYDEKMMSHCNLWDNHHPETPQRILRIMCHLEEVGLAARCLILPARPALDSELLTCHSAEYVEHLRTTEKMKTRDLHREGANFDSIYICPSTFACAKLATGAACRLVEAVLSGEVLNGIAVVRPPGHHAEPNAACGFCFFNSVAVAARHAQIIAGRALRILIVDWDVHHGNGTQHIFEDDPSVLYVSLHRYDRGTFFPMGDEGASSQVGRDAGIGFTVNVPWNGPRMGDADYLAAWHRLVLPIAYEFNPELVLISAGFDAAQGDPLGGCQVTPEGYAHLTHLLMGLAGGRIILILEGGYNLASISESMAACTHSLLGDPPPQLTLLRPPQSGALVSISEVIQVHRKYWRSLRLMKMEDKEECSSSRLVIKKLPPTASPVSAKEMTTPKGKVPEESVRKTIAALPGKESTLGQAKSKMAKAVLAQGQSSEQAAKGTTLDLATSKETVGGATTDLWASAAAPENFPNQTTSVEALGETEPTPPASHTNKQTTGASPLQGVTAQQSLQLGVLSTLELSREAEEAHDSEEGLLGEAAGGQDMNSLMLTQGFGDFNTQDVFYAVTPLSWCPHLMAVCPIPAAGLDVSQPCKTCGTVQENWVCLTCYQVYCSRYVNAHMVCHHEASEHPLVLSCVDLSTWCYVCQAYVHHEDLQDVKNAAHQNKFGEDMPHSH
Procedure, shortened: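 HDAC enzyme assay run in the presence of 0.1 mM dithiothreitol (DTT); IC₅₀ determined.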

[2] = Selectivity index, ratio of IC50 for mouse HDAC6 expressed in 293T cells to IC50 for human HDAC1 expressed in 293T cells using Ac-KGLGK(Ac)-MCA as substrate incubated for 30 mins in presence of 0.1 mM DTT by fluorescence plate reader assay; conditions: 0.5 h
Procedure, shortened: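 Ratio of HDAC6 IC₅₀ to HDAC1 IC₅₀, taken as selectivity for class I HDAC1 over class II HDAC6. Both enzyme assays were run in the presence of 0.1 mM DTT.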

[3] = Growth inhibition of human HBC4 cells measured after 48 hrs by sulforhodamine B assay; assay type: functional
Procedure, shortened: (§1)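 Panel of 39 human cancer cell lines tested at the Japanese Foundation for Cancer Research. Five concentrations per compound, spanning 10⁻¹¹–10⁻⁷ M, 10⁻¹⁰–10⁻⁶ M or 10⁻⁸–10⁻⁴ M, were used to build dose-response curves. GI₅₀ is the concentration giving 50% growth inhibition relative to control.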

[4] = Growth inhibition of human BSY1 cells measured after 48 hrs by sulforhodamine B assay; assay type: functional; conditions: BSY-1; procedure, shortened: as §1
[5] = Growth inhibition of human HBC5 cells measured after 48 hrs by sulforhodamine B assay; assay type: functional; procedure, shortened: as §1
MCF7 = experiment: Growth inhibition of human MCF7 cells measured after 48 hrs by sulforhodamine B assay; assay type: functional; procedure, shortened: as §1
MDA-MB-231 = experiment: Growth inhibition of human MDA-MB-231 cells measured after 48 hrs by sulforhodamine B assay; assay type: functional; procedure, shortened: as §1
U-251 = experiment: Growth inhibition of human U-251 cells measured after 48 hrs by sulforhodamine B assay; assay type: functional; procedure, shortened: as §1
SF-268 = experiment: Growth inhibition of human SF-268 cells measured after 48 hrs by sulforhodamine B assay; assay type: functional; procedure, shortened: as §1
SF-295 = experiment: Growth inhibition of human SF-295 cells measured after 48 hrs by sulforhodamine B assay; assay type: functional; procedure, shortened: as §1
SF-539 = experiment: Growth inhibition of human SF-539 cells measured after 48 hrs by sulforhodamine B assay; assay type: functional; procedure, shortened: as §1
SNB-75 = experiment: Growth inhibition of human SNB-75 cells measured after 48 hrs by sulforhodamine B assay; assay type: functional; procedure, shortened: as §1
SNB-78 = experiment: Growth inhibition of human SNB-78 cells measured after 48 hrs by sulforhodamine B assay; assay type: functional; procedure, shortened: as §1
HCC 2998 = experiment: Growth inhibition of human HCC 2998 cells measured after 48 hrs by sulforhodamine B assay; assay type: functional; procedure, shortened: as §1
KM12 = experiment: Growth inhibition of human KM12 cells measured after 48 hrs by sulforhodamine B assay; assay type: functional; procedure, shortened: as §1
HT-29 = experiment: Growth inhibition of human HT-29 cells measured after 48 hrs by sulforhodamine B assay; assay type: functional; procedure, shortened: as §1
HCT-15 = experiment: Growth inhibition of human HCT-15 cells measured after 48 hrs by sulforhodamine B assay; assay type: functional; procedure, shortened: as §1
HCT-116 = experiment: Growth inhibition of human HCT-116 cells measured after 48 hrs by sulforhodamine B assay; assay type: functional; procedure, shortened: as §1
NCI-H23 = experiment: Growth inhibition of human NCI-H23 cells measured after 48 hrs by sulforhodamine B assay; assay type: functional; procedure, shortened: as §1
NCI-H226 = experiment: Growth inhibition of human NCI-H226 cells measured after 48 hrs by sulforhodamine B assay; assay type: functional; procedure, shortened: as §1
NCI-H522 = experiment: Growth inhibition of human NCI-H522 cells measured after 48 hrs by sulforhodamine B assay; assay type: functional; procedure, shortened: as §1
NCI-H460 = experiment: Growth inhibition of human NCI-H460 cells measured after 48 hrs by sulforhodamine B assay; assay type: functional; procedure, shortened: as §1
A549 = experiment: Growth inhibition of human A549 cells measured after 48 hrs by sulforhodamine B assay; assay type: functional; procedure, shortened: as §1
DMS-273 = experiment: Growth inhibition of human DMS-273 cells measured after 48 hrs by sulforhodamine B assay; assay type: functional; procedure, shortened: as §1
DMS-114 = experiment: Growth inhibition of human DMS-114 cells measured after 48 hrs by sulforhodamine B assay; assay type: functional; procedure, shortened: as §1
LOX IMVI = experiment: Growth inhibition of human LOX IMVI cells measured after 48 hrs by sulforhodamine B assay; assay type: functional; procedure, shortened: as §1
OVCAR-3 = experiment: Growth inhibition of human OVCAR-3 cells measured after 48 hrs by sulforhodamine B assay; assay type: functional; procedure, shortened: as §1
OVCAR-4 = experiment: Growth inhibition of human OVCAR-4 cells measured after 48 hrs by sulforhodamine B assay; assay type: functional; procedure, shortened: as §1
OVCAR-5 = experiment: Growth inhibition of human OVCAR-5 cells measured after 48 hrs by sulforhodamine B assay; assay type: functional; procedure, shortened: as §1
OVCAR-8 = experiment: Growth inhibition of human OVCAR-8 cells measured after 48 hrs by sulforhodamine B assay; assay type: functional; procedure, shortened: as §1
SK-OV-3 = experiment: Growth inhibition of human SK-OV-3 cells measured after 48 hrs by sulforhodamine B assay; assay type: functional; procedure, shortened: as §1
RXF 631 = experiment: Growth inhibition of human RXF 631 cells measured after 48 hrs by sulforhodamine B assay; assay type: functional; procedure, shortened: as §1
ACHN = experiment: Growth inhibition of human ACHN cells measured after 48 hrs by sulforhodamine B assay; assay type: functional; procedure, shortened: as §1
St-4 = experiment: Growth inhibition of human St-4 cells measured after 48 hrs by sulforhodamine B assay; assay type: functional; procedure, shortened: as §1
MKN-1 = experiment: Growth inhibition of human MKN-1 cells measured after 48 hrs by sulforhodamine B assay; assay type: functional; procedure, shortened: as §1
MKN-7 = experiment: Growth inhibition of human MKN-7 cells measured after 48 hrs by sulforhodamine B assay; assay type: functional; procedure, shortened: as §1
MKN-28 = experiment: Growth inhibition of human MKN-28 cells measured after 48 hrs by sulforhodamine B assay; assay type: functional; procedure, shortened: as §1
MKN-45 = experiment: Growth inhibition of human MKN-45 cells measured after 48 hrs by sulforhodamine B assay; assay type: functional; procedure, shortened: as §1
MKN-74 = experiment: Growth inhibition of human MKN-74 cells measured after 48 hrs by sulforhodamine B assay; assay type: functional; procedure, shortened: as §1
DU-145 = experiment: Growth inhibition of human DU-145 cells measured after 48 hrs by sulforhodamine B assay; assay type: functional; procedure, shortened: as §1
PC-3 = experiment: Growth inhibition of human PC-3 cells measured after 48 hrs by sulforhodamine B assay; assay type: functional; procedure, shortened: as §1

Sequence of Histone deacetylase 1 (Q13547 whole entry): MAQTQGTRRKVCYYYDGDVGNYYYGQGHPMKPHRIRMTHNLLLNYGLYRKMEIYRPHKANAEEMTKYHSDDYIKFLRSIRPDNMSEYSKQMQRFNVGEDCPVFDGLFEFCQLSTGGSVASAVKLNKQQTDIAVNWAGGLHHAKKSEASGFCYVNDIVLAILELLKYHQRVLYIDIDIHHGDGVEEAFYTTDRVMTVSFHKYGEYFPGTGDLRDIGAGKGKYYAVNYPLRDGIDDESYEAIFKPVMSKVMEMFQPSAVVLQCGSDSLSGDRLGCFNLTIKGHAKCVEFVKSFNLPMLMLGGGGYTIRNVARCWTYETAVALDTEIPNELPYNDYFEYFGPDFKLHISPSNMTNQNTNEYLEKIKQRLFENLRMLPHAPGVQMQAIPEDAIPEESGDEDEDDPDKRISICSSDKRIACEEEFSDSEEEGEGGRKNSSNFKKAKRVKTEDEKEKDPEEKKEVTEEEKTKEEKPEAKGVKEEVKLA

Compound: CC(C)[C@H]1NC(=O)C[C@H]2/C=C/CCSSC[C@@H](NC1=O)C(=O)N[C@H](Cc1ccccc1)C(=O)NCC(=O)O2
- pIC50 (Histone deacetylase 1): 9.27
- pIC50 [1]: 7.26
- Ratio IC50 [2]: 102
- GI50 [3]: 37 nM
- GI50 [4]: 36 nM
- GI50 [5]: 84 nM
- GI50 (MCF7): 62 nM
- GI50 (MDA-MB-231): 8.7 nM
- GI50 (U-251): 22 nM
- GI50 (SF-268): 5 nM
- GI50 (SF-295): 21 nM
- GI50 (SF-539): 3.3 nM
- GI50 (SNB-75): 8.7 nM
- GI50 (SNB-78): 8.6 nM
- GI50 (HCC 2998): 3.2 nM
- GI50 (KM12): 2.8 nM
- GI50 (HT-29): 3 nM
- GI50 (HCT-15): 100 nM
- GI50 (HCT-116): 2.6 nM
- GI50 (NCI-H23): 4.4 nM
- GI50 (NCI-H226): 4.8 nM
- GI50 (NCI-H522): 0.72 nM
- GI50 (NCI-H460): 6.2 nM
- GI50 (A549): 3.4 nM
- GI50 (DMS-273): 20 nM
- GI50 (DMS-114): 4.1 nM
- GI50 (LOX IMVI): 2.2 nM
- GI50 (OVCAR-3): 17 nM
- GI50 (OVCAR-4): 27 nM
- GI50 (OVCAR-5): 6.8 nM
- GI50 (OVCAR-8): 4.6 nM
- GI50 (SK-OV-3): 2.4 nM
- GI50 (RXF 631): 7.9 nM
- GI50 (ACHN): 24 nM
- GI50 (St-4): 34 nM
- GI50 (MKN-1): 2.6 nM
- GI50 (MKN-7): 35 nM
- GI50 (MKN-28): 78 nM
- GI50 (MKN-45): 64 nM
- GI50 (MKN-74): 5.9 nM
- GI50 (DU-145): 3.6 nM
- GI50 (PC-3): 5.7 nM

Compound: CC(C)[C@H]1NC(=O)C[C@H]2/C=C/CCSSC[C@@H](NC1=O)C(=O)N[C@@H](C)C(=O)NCC(=O)O2
- pIC50 (Histone deacetylase 1): 6.74
- pIC50 [1]: 5.99
- Ratio IC50 [2]: 6
- GI50 [3]: 17000 nM
- GI50 [4]: 27000 nM
- GI50 [5]: 21000 nM
- GI50 (MCF7): 17000 nM
- GI50 (MDA-MB-231): 16000 nM
- GI50 (U-251): 17000 nM
- GI50 (SF-268): 17000 nM
- GI50 (SF-295): 51000 nM
- GI50 (SF-539): 15000 nM
- GI50 (SNB-75): 14000 nM
- GI50 (SNB-78): 13000 nM
- GI50 (HCC 2998): 13000 nM
- GI50 (KM12): 15000 nM
- GI50 (HT-29): 12000 nM
- GI50 (HCT-15): 100000 nM
- GI50 (HCT-116): 11000 nM
- GI50 (NCI-H23): 27000 nM
- GI50 (NCI-H226): 21000 nM
- GI50 (NCI-H522): 1700 nM
- GI50 (NCI-H460): 43000 nM
- GI50 (A549): 18000 nM
- GI50 (DMS-273): 47000 nM
- GI50 (DMS-114): 15000 nM
- GI50 (LOX IMVI): 4500 nM
- GI50 (OVCAR-3): 16000 nM
- GI50 (OVCAR-4): 22000 nM
- GI50 (OVCAR-5): 15000 nM
- GI50 (OVCAR-8): 31000 nM
- GI50 (SK-OV-3): 16000 nM
- GI50 (RXF 631): 100000 nM
- GI50 (ACHN): 100000 nM
- GI50 (St-4): 62000 nM
- GI50 (MKN-1): 14000 nM
- GI50 (MKN-7): 43000 nM
- GI50 (MKN-28): 24000 nM
- GI50 (MKN-45): 100000 nM
- GI50 (MKN-74): 18000 nM
- GI50 (DU-145): 15000 nM
- GI50 (PC-3): 13000 nM
